WT yeast gro inh: growth inhibition of WT strain, primary screen, mitochondrial fusion inhibitor project, WT and mutant strains, chemical genetic; mitochondrial fusion phenotypic screen; inhibition, % at 10 µM; hit rate 2.1% among 190,000; in the data active means inhibition above about 58%; tested in S. cerevisiae
RAM inhibit: inhibitors of the yeast RAM network, primary screen, dse1pr::URA3 reporter, 5-FOA selection. hit rate 1.8% among 190,000. inhibition, % at 50 µM. S. cerevisiae dse1pr::URA3 reporter, 5-FOA growth OD615, 2 d; analog-sensitive cbk1-as2 kinase mutant strain;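 active means inhibition above a set limit, 3 SD over mean compound inhibition, cut at about 8.4% in these data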;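 further: 0% = DMSO-only wells with no growth and 100% = 10 µM 1-NA-PP1 full growth; inhibition rescues growth on 5-FOA so higher OD means more RAM inhibition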
Biofilm kill mix: clotrimazole potentiators killing C. albicans biofilm, primary screen, 4-compound mixtures; AID 1242, 2008; C. albicans biofilm persisters + clotrimazole, fluorescence viability; primary screen in compound mixtures of four per well; hit rate 0.02% among 120,000; inhibition, % at 7.6 µM;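 active means inhibition above 30.3% in the primary screen of four-compound pools, then above 30% when the compound was retested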;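 further: compounds exposed to preformed 24 h biofilms for 48 h; 0% = untreated biofilm control and 100% = clotrimazole plus chlorhexidine kill blank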
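Test system: C. albicans CAF4-2 wild-type biofilms; buffer or medium: RPMI/MOPS medium, pH 7.0; schedule: 24 h biofilm formation, then 48 h compound exposure, 37 °C; detection: Alamar Blue fluorescence; measure: percent inhibition of biofilm viability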
Hck-Nef inh: inhibitors of Nef-activated human Hck kinase, primary screen, biochemical, Z-Lyte FRET, 384-well, Hck-YEEI; Recombinant Hck-YEEI plus Nef, Z-Lyte FRET kinase assay; AID 463187, 2010; hit rate 0.68% among 220,000; inhibition, % at 20 µM;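 active means Hck-Nef kinase inhibition above about 50%, limit read from the data; inactive means inhibition below that limit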;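 further: 0% = DMSO with Hck plus Nef and 100% = Hck alone without Nef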
NCF1 inh: p47phox/p22phox peptide binding inhibitors, primary screen, biochemical, uHTS, NADPH oxidase regulatory subunit; fluorescence polarization, 2 h; inhibition, % at 24.7 µM; Neutrophil cytosol factor 1 (Homo sapiens), P14598; AID 1274, 2008; hit rate 0.53% among 220,000;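 active means inhibition above about 30%, limit read from the data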;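 further: 0% = p47phox with labelled peptide and 100% = labelled peptide alone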
Target sequence (P14598 whole entry, looked up): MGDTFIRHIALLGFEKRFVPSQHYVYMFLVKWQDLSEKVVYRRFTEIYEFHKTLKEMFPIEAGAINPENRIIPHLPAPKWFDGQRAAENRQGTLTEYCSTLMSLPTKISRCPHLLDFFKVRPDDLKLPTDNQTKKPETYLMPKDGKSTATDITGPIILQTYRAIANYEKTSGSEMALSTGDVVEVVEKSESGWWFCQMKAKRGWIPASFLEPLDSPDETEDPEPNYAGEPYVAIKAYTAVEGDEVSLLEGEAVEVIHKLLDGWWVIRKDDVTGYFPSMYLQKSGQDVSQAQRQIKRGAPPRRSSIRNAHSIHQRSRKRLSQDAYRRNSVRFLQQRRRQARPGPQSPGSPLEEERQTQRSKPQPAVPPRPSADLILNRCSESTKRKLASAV
Arbovirus anti: antivirals against arbovirus infection, primary screen, cell-based, full library, 10K replicate subset; arbovirus infection cell-based antiviral screen; inhibition, % at 10 µM; hit rate 0.37% among 200,000; AID 1251, 2008; in the data active means inhibition above about 30%
Hck Nef conf: retest of Hck:Nef kinase inhibitor hits, confirmation, biochemical, Z-Lyte FRET, 384-well, p-Tyr peptide counterscreen; shares compounds with Hck-Nef inh; Recombinant Hck-YEEI:Nef, Z-Lyte FRET kinase assay; calls only at 10 µM; hit rate 28% among 1,300;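 active means average inhibition of at least 50%, with Z-scores no higher than 3 in both the phospho-tyrosine peptide and fluorescence counterscreens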
* = called active by the depositor; i = inactive; . = not tested or not shown; + = active, no number. Shown are actives, neighbours in structure and some others; about 4.6% of the full set was active somewhere.

SMILES | WT yeast gro inh | RAM inhibit | Biofilm kill mix | Hck-Nef inh | NCF1 inh | Arbovirus anti | others
O=C(Nc1ccc2oc(Cc3ccc(Cl)cc3)nc2c1)c1cccnc1 | -3 | -1 | . | 1 | -10 | 3
COc1ccc(/C=N/NC(=O)c2cc(O)c(O)c(O)c2)cc1Cn1cc([N+](=O)[O-])cn1 | -9 | 2 | 12 | 50* | -7 | -12 | Hck Nef conf=i
CCc1ccc(NC(=O)C(=O)NCc2ccccn2)cc1 | 4 | -1 | 6 | 19 | -63 | -11
Cc1ccc(S(=O)(=O)Nc2ccccc2C(=O)Nc2nc(-c3ccc(F)cc3)cs2)cc1 | 74* | 8 | 14 | 5 | -88 | -34
CCOC(=O)C1=C(C)NC(SCC(=O)OC)=C(C#N)C1c1ccc(C(=O)OC)cc1 (centres undefined) | -9 | 11* | . | 1 | 0 | -4
CCC(C)C(NC(=O)c1ccccc1NC(=O)c1ccccc1)C(=O)O (centres undefined) | . | . | 20 | 23 | -6 | .
O=C(NCc1ccc2[nH]c3c(c2c1)CCCC3)N1CCOCC1 | 14 | 1 | . | 0 | -14 | 0
CCN1CCCc2cc(CN(CCN3CCOCC3)C(=S)Nc3ccc(OC)c(OC)c3)ccc21 | 11 | 1 | 9 | 52* | -11 | 5 | Hck Nef conf=i
O=C(O)COc1ccccc1/C=N/Nc1ccc(S(=O)(=O)Nc2ccc(Cl)cc2)cc1[N+](=O)[O-] | 8 | 5 | 14 | 104* | -6 | 6 | Hck Nef conf=i
O=C(O)CCCNc1ccc(S(=O)(=O)N2CCCCC2)cc1 | 0 | 2 | 17 | -1 | -8 | 2
Cc1nc(Nc2ccc(C(=O)O)cc2)sc1-c1ccccc1 | -1 | 3 | 5 | 56* | -3 | -15 | Hck Nef conf=i
CCSc1nc2ccccc2n1C(=O)/C=C/c1ccc(OC)c(OC)c1 | -5 | 10* | 7 | 4 | -10 | -35
O=C1CC(c2ccco2)Cc2nc(N3CCc4ccccc4C3)ncc21 (centres undefined) | 12 | 2 | . | 3 | -6 | -6
COc1cc(/C=C/C(=O)OCC(=O)Nc2sc3c(c2C#N)CCC(C)C3)ccc1OCC#N (centres undefined) | 14 | 2 | 12 | 51* | -54 | -8 | Hck Nef conf=i
C#CCOCCOCCOCCNc1nc(N2CCN(C(=O)[C@H](C(C)C)n3cc(CCO)nn3)CC2)nc(N2CCN(C(=O)[C@H](CCCCN)n3cc(CCCC)nn3)CC2)n1 | -8 | 1 | 3 | -17 | 5 | 0
CNC(=O)/C(C#N)=C/c1cn(CC(=O)OC)c2ccccc12 | . | . | 18 | 12 | -37 | .
CCN(CC)c1ccc(NC(=O)Cn2c(C(C)NC(=O)c3ccc(C)cc3)nc3ccccc32)cc1 (centres undefined) | -9 | 1 | 7 | 83* | . | -2 | Hck Nef conf=+
CC/C(=C\C1CCCCC1)C(NP(=O)(c1ccccc1)c1ccccc1)c1ccccc1 (centres undefined) | 79* | 5 | 13 | -2 | -11 | -37

Assay outcomes as filed in PubChem.
